Reference: ChEMBL document CHEMBL1130239, “Synthesis and evaluation of (S)-4-(3-(2'-[11C]isopropylamino)-2-hydroxypropoxy) -2H-benzimidazol -2-one ((S)-[11C]CGP 12388) and (S)-4-(3-((1'-[18F]-fluoroisopropyl)amino)-2-hydroxypropoxy) -2H- benzimidazol-2-one ((S)-[18F]fluoro-CGP 12388) for visualization of beta-adrenoceptors with positron …” (J Med Chem, 1997)

Experiments:
Rattus norvegicus [1] = organism: Rattus norvegicus; experiment: Biodistribution of [18]Fluoro-CGP 12388 (60 minutes post injection) in bone of male wistar rats; format: ADME, organism-based, Bone element; conditions: in vivo, 1 h
Summary of the method: (§1)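 Pentobarbital-anesthetized (60 mg/kg ip) male Wistar rats (200 ± 20 g) received iv saline (n = 4) or 500 μg (±)-propranolol (n = 4) <1 min before 2 MBq (30 pmol) tracer in 0.3 mL. They were killed by heart extirpation at 10 or 60 min. Plasma came from blood centrifuged 3 min at 1000g. Tissue counts are expressed as DAR, mean ± SD.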

Rattus norvegicus [2] = organism: Rattus norvegicus; experiment: Biodistribution of [18]Fluoro-CGP 12388 (60 minutes post injection) in red blood cells of male wistar rats; format: ADME, organism-based; conditions: in vivo, 1 h
Summary of the method: (§2)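 Male Wistar rats (200 ± 20 g) under ip pentobarbital (60 mg/kg). Saline given iv <1 min before tracer (controls, n = 4). Tracer (2 MBq, 30 pmol) injected iv in 0.3 mL. Rats killed by heart extirpation at 60 min and tissues dissected; plasma taken by centrifugation (3 min, 1000g). Uptake given as DAR, (cpm/g tissue)/(injected cpm/body weight g), mean ± SD.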

Rattus norvegicus [3] = organism: Rattus norvegicus; experiment: Biodistribution of [18]Fluoro-CGP 12388 (10 minutes post injection) in liver of male wistar rats; format: ADME, organism-based; conditions: in vivo; summary of the method: as §1
Rattus norvegicus [4] = organism: Rattus norvegicus; experiment: Biodistribution of [18]Fluoro-CGP 12388 (60 minutes post injection) in intestine of male wistar rats; format: ADME, organism-based; conditions: in vivo, 1 h; summary of the method: as §1
Rattus norvegicus [5] = organism: Rattus norvegicus; experiment: Biodistribution of [18]Fluoro-CGP 12388 (60 minutes post injection) in heart of male wistar rats; format: ADME, organism-based; conditions: in vivo, 1 h; summary of the method: as §1
Rattus norvegicus [6] = organism: Rattus norvegicus; experiment: Biodistribution of [18]Fluoro-CGP 12388 (60 minutes post injection) in plasma of male wistar rats; format: ADME, organism-based; conditions: in vivo, 1 h; summary of the method: as §2
Rattus norvegicus [7] = organism: Rattus norvegicus; experiment: Biodistribution of [18]Fluoro-CGP 12388 (10 minutes post injection) in cortex of male wistar rats; format: ADME, organism-based; conditions: in vivo; summary of the method: as §1
Rattus norvegicus [8] = organism: Rattus norvegicus; experiment: Biodistribution of [18]Fluoro-CGP 12388 (60 minutes post injection) in spleen of male wistar rats; format: ADME, organism-based; conditions: in vivo, 1 h; summary of the method: as §2
Rattus norvegicus [9] = organism: Rattus norvegicus; experiment: Biodistribution of [18]Fluoro-CGP 12388 (10 minutes post injection) in muscle of male wistar rats; format: ADME, organism-based, Muscle tissue; conditions: in vivo; summary of the method: as §1
Rattus norvegicus [10] = organism: Rattus norvegicus; experiment: Biodistribution of [18]Fluoro-CGP 12388 (60 minutes post injection) in cerebellum of male wistar rats; format: ADME, organism-based; conditions: in vivo, 1 h; summary of the method: as §1
Rattus norvegicus [11] = organism: Rattus norvegicus; experiment: Biodistribution of [18]Fluoro-CGP 12388 (10 minutes post injection) in bone of male wistar rats; format: ADME, organism-based, Bone element; conditions: in vivo; summary of the method: as §1
[12] = Partition coefficient (logP); format: physicochemical; conditions: octanol/water
Summary of the method: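 50-100 μCi of tracer in 0.1 M phosphate buffer pH 7.4 (5 mL) plus n-octanol (5 mL). Shaken vigorously for 30 min at 37 °C, five mixtures. 100 μL of each layer gamma-counted. log P from the octanol/water count ratio, n = 5. A calculated value was also obtained with Pallas 1.2.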

Rattus norvegicus [13] = organism: Rattus norvegicus; experiment: Biodistribution of [18]Fluoro-CGP 12388 (60 minutes post injection) in lung of male wistar rats; format: ADME, organism-based; conditions: in vivo, 1 h; summary of the method: as §1
Rattus norvegicus [14] = organism: Rattus norvegicus; experiment: Biodistribution of [18]Fluoro-CGP 12388 (60 minutes post injection) in trachea of male wistar rats; format: ADME, organism-based; conditions: in vivo, 1 h; summary of the method: as §2
Rattus norvegicus [15] = organism: Rattus norvegicus; experiment: Biodistribution of [18]Fluoro-CGP 12388 (60 minutes post injection) in muscle of male wistar rats; format: ADME, organism-based, Muscle tissue; conditions: in vivo, 1 h; summary of the method: as §2
Rattus norvegicus [16] = organism: Rattus norvegicus; experiment: Biodistribution of [18]Fluoro-CGP 12388 (10 minutes post injection) in fat of male wistar rats; format: ADME, organism-based, Adipose tissue; conditions: in vivo; summary of the method: as §1
Rattus norvegicus [17] = organism: Rattus norvegicus; experiment: Biodistribution of [18]Fluoro-CGP 12388 (10 minutes post injection) in kidney of male wistar rats; format: ADME, organism-based; conditions: in vivo; summary of the method: as §1
Rattus norvegicus [18] = organism: Rattus norvegicus; experiment: Biodistribution of [18]Fluoro-CGP 12388 (10 minutes post injection) in intestine of male wistar rats; format: ADME, organism-based; conditions: in vivo; summary of the method: as §1
Rattus norvegicus [19] = organism: Rattus norvegicus; experiment: Biodistribution of [18]Fluoro-CGP 12388 (60 minutes post injection) in cortex of male wistar rats; format: ADME, organism-based; conditions: in vivo, 1 h; summary of the method: as §1
Rattus norvegicus [20] = organism: Rattus norvegicus; experiment: Biodistribution of [18]Fluoro-CGP 12388 (10 minutes post injection) in lung of male wistar rats; format: ADME, organism-based; conditions: in vivo; summary of the method: as §1
Rattus norvegicus [21] = organism: Rattus norvegicus; experiment: Biodistribution of [18]Fluoro-CGP 12388 (10 minutes post injection) in spleen of male wistar rats; format: ADME, organism-based; conditions: in vivo; summary of the method: as §1
Rattus norvegicus [22] = organism: Rattus norvegicus; experiment: Biodistribution of [18]Fluoro-CGP 12388 (10 minutes post injection) in heart of male wistar rats; format: ADME, organism-based; conditions: in vivo; summary of the method: as §1
Rattus norvegicus [23] = organism: Rattus norvegicus; experiment: Biodistribution of [18]Fluoro-CGP 12388 (10 minutes post injection) in trachea of male wistar rats; format: ADME, organism-based; conditions: in vivo; summary of the method: as §1
Rattus norvegicus [24] = organism: Rattus norvegicus; experiment: Biodistribution of [18]Fluoro-CGP 12388 (60 minutes post injection) in kidney of male wistar rats; format: ADME, organism-based; conditions: in vivo, 1 h; summary of the method: as §1
Rattus norvegicus [25] = organism: Rattus norvegicus; experiment: Biodistribution of {18]Fluoro-CGP 12388 (60 minutes post injection) in liver of male wistar rats; format: ADME, organism-based; conditions: in vivo, 1 h; summary of the method: as §2
Rattus norvegicus [26] = organism: Rattus norvegicus; experiment: Biodistribution of [18]Fluoro-CGP 12388 (60 minutes post injection) in fat of male wistar rats; format: ADME, organism-based, Adipose tissue; conditions: in vivo, 1 h; summary of the method: as §1
Rattus norvegicus [27] = organism: Rattus norvegicus; experiment: Biodistribution of [18]Fluoro-CGP 12388 (10 minutes post injection) in red blood cells of male wistar rats; format: ADME, organism-based; conditions: in vivo; summary of the method: as §1
Rattus norvegicus [28] = organism: Rattus norvegicus; experiment: Biodistribution of [18]Fluoro-CGP 12388 (10 minutes post injection) in plasma of male wistar rats; format: ADME, organism-based; conditions: in vivo; summary of the method: as §1
Rattus norvegicus [29] = organism: Rattus norvegicus; experiment: Biodistribution of [18]Fluoro-CGP 12388 (10 minutes post injection) in cerebellum of male wistar rats; format: ADME, organism-based; conditions: in vivo; summary of the method: as §1

SMILES: CC(C[18F])NC[C@H](O)COc1cccc2[nH]c(O)nc12 (some centres undefined)
- DAR (Rattus norvegicus [1]): 0.41
- DAR (Rattus norvegicus [2]): 0.39
- DAR (Rattus norvegicus [3]): 1.62
- DAR (Rattus norvegicus [4]): 0.87
- DAR (Rattus norvegicus [5]): 0.46
- DAR (Rattus norvegicus [6]): 0.35
- DAR (Rattus norvegicus [7]): 0.13
- DAR (Rattus norvegicus [8]): 0.41
- DAR (Rattus norvegicus [9]): 0.42
- DAR (Rattus norvegicus [10]): 0.12
- DAR (Rattus norvegicus [11]): 0.39
- logP [12]: 0.44
- DAR (Rattus norvegicus [13]): 0.59
- DAR (Rattus norvegicus [14]): 0.37
- DAR (Rattus norvegicus [15]): 0.3
- DAR (Rattus norvegicus [16]): 0.53
- DAR (Rattus norvegicus [17]): 7.93
- DAR (Rattus norvegicus [18]): 1.52
- DAR (Rattus norvegicus [19]): 0.12
- DAR (Rattus norvegicus [20]): 1.37
- DAR (Rattus norvegicus [21]): 1.17
- DAR (Rattus norvegicus [22]): 1.09
- DAR (Rattus norvegicus [23]): 0.7
- DAR (Rattus norvegicus [24]): 0.91
- DAR (Rattus norvegicus [25]): 0.64
- DAR (Rattus norvegicus [26]): 0.07
- DAR (Rattus norvegicus [27]): 0.57
- DAR (Rattus norvegicus [28]): 0.51
- DAR (Rattus norvegicus [29]): 0.17
